≈ marks a conversion by molar mass, not a printed value.
What was measured:
Format in all cases: functional
Clostridium perfringens [1] = assay: Antimicrobial activity against Clostridium perfringens isolated from intra-abdominal infection and pelvic inflammatory disease patients after 48 hrs by agar dilution method
In short: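 CLSI agar dilution on brucella blood agar supplemented with laked sheep blood, hemin and vitamin K. Inoculum about 1 × 10^5 CFU/spot, applied by Steers replicator. Plates incubated 48 h at 35°C in an anaerobic glove box. MIC is the concentration giving marked growth reduction versus the anaerobic control plate. Standard QC strains included in each run.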

Clostridioides difficile = assay: Bactericidal activity against Clostridium difficile isolated from intra-abdominal infection and pelvic inflammatory disease patients assessed as bacterial killing at MIC after 48 hrs by time kill analysis
In short: (§1)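 Macrodilution time-kill in prereduced brucella broth with 5% laked horse blood, hemin 5 μg/ml and vitamin K1 1 μg/ml, at final inoculum 10^6–10^7 CFU/ml. […] Viable counts were taken at 6, 12, 24 and 48 h on plates incubated 48 h anaerobically. 99.9% kill was taken as bactericidal.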

Prevotella intermedia = assay: Bactericidal activity against beta lactamase-positive Prevotella intermedia isolated from intra-abdominal infection and pelvic inflammatory disease patients assessed as bacterial killing at MIC after 48 hrs by time kill analysis
In short: (§2)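 Anaerobic macrodilution time-kill. Inoculum from brucella blood plates, prepared and diluted in prereduced brucella broth inside the anaerobe chamber. Final 10^6 to 10^7 CFU/ml in prereduced brucella broth with 5% laked horse blood cells, 5 μg/ml hemin and 1 μg/ml vitamin K1. […] Shaken at 35°C for 48 h. Viable counts taken at 6, 12, 24 and 48 h. 99.9% kill taken as bactericidal.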

Bacteroides fragilis = assay: Bactericidal activity against beta lactamase-positive Bacteroides fragilis isolated from intra-abdominal infection and pelvic inflammatory disease patients assessed as bacterial killing at MIC after 48 hrs by time kill analysis; in short: as §1
Fusobacterium nucleatum = assay: Bactericidal activity against beta lactamase-positive Fusobacterium nucleatum isolated from intra-abdominal infection and pelvic inflammatory disease patients assessed as bacterial killing at MIC after 48 hrs by time kill analysis; in short: as §2
Finegoldia magna = assay: Bactericidal activity against beta lactamase-positive Finegoldia magna isolated from intra-abdominal infection and pelvic inflammatory disease patients assessed as bacterial killing at MIC after 48 hrs by time kill analysis; in short: as §2
Clostridium perfringens [2] = assay: Bactericidal activity against Clostridium perfringens isolated from intra-abdominal infection and pelvic inflammatory disease patients assessed as bacterial killing at MIC after 48 hrs by time kill analysis
In short: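 Time-kill in prereduced brucella broth with 5% laked horse blood cells, hemin and vitamin K1. […] Viable counts taken at 6, 12, 24 and 48 h, plates incubated 48 h anaerobically. Kill scored as 90%, 99% or 99.9%; 99.9% defines bactericidal.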

[3] = tested on: Bacteroides thetaiotaomicron; assay: Bactericidal activity against beta lactamase-positive Bacteroides thetaiotaomicron isolated from intra-abdominal infection and pelvic inflammatory disease patients assessed as bacterial killing at MIC after 48 hrs by time kill analysis; in short: as §1

SMILES	MIC50 (Clostridium perfringens [1])	MIC90 (Clostridium perfringens [1])	Activity (Clostridioides difficile)	Activity (Prevotella intermedia)	Activity (Bacteroides fragilis)	Activity (Fusobacterium nucleatum)	Activity (Finegoldia magna)	Activity (Clostridium perfringens [2])	Activity [3]	MIC (Clostridium perfringens [1])
C[C@@H](O)[C@H]1C(=O)N2C(C(=O)O)=C(S[C@@H]3CN[C@H](C(=O)Nc4cccc(C(=O)O)c4)C3)[C@H](C)[C@H]12	0.06 µg/mL (≈ 0.126 µM)	0.125 µg/mL (≈ 0.263 µM)								
C[C@@H](O)[C@H]1C(=O)N2C(C(=O)O)=C(S[C@@H]3CN[C@H](CNS(N)(=O)=O)C3)[C@H](C)[C@H]12 [DORIPENEM]	0.03 µg/mL (≈ 0.0713 µM)	0.03 µg/mL (≈ 0.0713 µM)	99%	99%	99%	99%	99%	99%	99%	
C[C@@H](O)[C@H]1C(=O)N2C(C(=O)O)=C(SCCNC=N)C[C@H]12 [IMIPENEM ANHYDROUS]	0.06 µg/mL (≈ 0.2 µM)	0.125 µg/mL (≈ 0.418 µM)	99%	99%	99%	99%	99%	99%	99%	
C[C@@H](O)[C@H]1C(=O)N2C(C(=O)O)=C(S[C@@H]3CN[C@H](C(=O)N(C)C)C3)[C@H](C)[C@H]12 [MEROPENEM]	≤ 0.016 µg/mL	≤ 0.016 µg/mL								≤ 0.016 µg/mL
